Like-named read-outs stand apart in the source and are kept apart here.
Legend:
[1] = Renal impairment study: safety and tolerability; assay type: in vivo, human
How it was run: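 In the renal-impairment study, adverse events were recorded from screening until follow-up and coded by System Organ Class and preferred term (MedDRA 17.0). Vital signs, ECGs and clinical laboratory tests were also recorded. All subjects received a single fasted oral 50 mg dose. Healthy subjects returned for follow-up 3–7 days later.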

[2] = assay type: in vivo, human; conditions: for AUCu, geometric least-squares mean / Cmax,u, geometric least-squares mean / AUCu / Cmax,u: unbound
[3] = cited from earlier work
[4] = Hepatic impairment study: safety and tolerability; assay type: in vivo, human
How it was run: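 Adverse events were collected from screening until follow-up at 7–14 days postdose and coded by System Organ Class and preferred term (MedDRA 17.0). Vital signs, ECGs and clinical laboratory tests were also recorded. Single fasted oral doses were 50 mg (mild), 50 or 25 mg (moderate), 20 mg (severe Child-Pugh) and 50 mg (healthy).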

[5] = assay type: in vivo, human; conditions: for tmax / half-life: human, plasma, oral; for tmax: median (min-max); for half-life: arithmetic mean (SD); for AUCu/dose, geometric least-squares mean / Cmax,u/dose, geometric least-squares mean: unbound
[6] = Hepatic impairment study: excretion in urine; assay type: in vivo, human
How it was run: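 Urine from hepatic-impairment and healthy subjects was collected at −12 to 0 h predose, then 0–6, 6–12, 12–24, 24–36 and 36–48 h, and every 24 h to 120 h after a single oral dose. Dosing followed an overnight fast, with fasting until 4 h postdose. Analytes were measured by LC-MS/MS (positive electrospray, MRM) against carbon-13 internal standards.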

[7] = Renal impairment study: excretion in urine and blood dialysate; assay type: in vivo, human
How it was run: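 Subjects were ESRD patients on haemodialysis or healthy subjects with creatinine clearance >80 mL/min, each given 50 mg orally while fasted. ESRD patients were dosed once after dialysis and, after a washout of ≥7 days, once 1 h before dialysis. Urine was collected predose and in intervals to 72 h. Dialysate spot samples were taken every 30 min, and parameters were derived by the area under the excretion rate curve method. Analysis was by LC-MS/MS.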

plasma proteins = assay: Unbound fraction in plasma; assay type: in vitro ADME, human
How it was run: (§1)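 Unbound fraction was measured in human plasma by ultrafiltration after a single oral dose. Ultrafiltrate was analysed by LC-MS/MS in MRM mode with carbon-13 internal standards. Within each subject, the mean percentage unbound from 3 results was applied to all of that subject's samples to give the average fraction unbound (fu,av).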

[8] = Unbound fraction in plasma; assay type: in vitro ADME, human; conditions: human, plasma, oral, fu,av, hepatic impairment study, median (min-max)
How it was run: as §1

[9] = healthy subjects, 50 mg, geometric mean (gCV%)
[10] = ESRD, treatment period 1 (50 mg after dialysis), geometric mean (gCV%)
[11] = non-Asian patients, 75 mg twice daily, used as exposure limit
[12] = moderate hepatic impairment, 50 or 25 mg
[13] = severe hepatic impairment, 20 mg

Q: Which AEs reported ([1]; healthy subjects, 50 mg) does the source give for Cn1cnc2c(F)c(Nc3ccc(Br)cc3Cl)c(C(=O)NOCCO)cc21 [Selumetinib] here?
A: No AEs were reported

Q: What about the tolerability ([1]; single oral dose 50 mg) of the same compound?
A: well tolerated

Q: And the “AUC lower in the ESRD group (dosed post dialysis) vs healthy subjects” value ([2]; 50 mg)?
A: 28%

Q: And the “AUC lower when dosed before vs after dialysis” value ([2]; ESRD, 50 mg)?
A: 17%

Q: What about the “Cmax lower when dosed before vs after dialysis” value ([2]; ESRD, 50 mg) of the same compound?
A: 30%

Q: And the CL/F [2, 9]?
A: 19.1 L/h

Q: What about the Cmax ([2]; human, plasma, oral, 50 mg, Cmax, healthy subjects, geometric mean (gCV%)) of the same compound?
A: 863 ng/mL

Q: What about the half-life ([2]; human, plasma, oral, 50 mg, t1/2, healthy subjects, arithmetic mean (SD)) of the same compound?
A: 7.34 h

Q: What about the “AUCu, geometric least-squares mean” value ([2]; ESRD, treatment period 1) of the same compound?
A: 10.25 ng·h/mL

Q: What about the “Cmax,u, geometric least-squares mean” value ([2]; ESRD, treatment period 1) of the same compound?
A: 3.95 ng/mL

Q: And the AUCu [2, 10]?
A: 10.3 (20.1) ng·h/mL

Q: What about the “Cmax,u” value [2, 10] of the same compound?
A: 3.95 (34.7) ng/mL

Q: And the “AUCu, geometric least-squares mean” value ([2]; healthy subjects)?
A: 10.55 ng·h/mL

Q: And the “Cmax,u, geometric least-squares mean” value ([2]; healthy subjects)?
A: 3.48 ng/mL

Q: And the AUCu [2, 9]?
A: 10.6 (23.0) ng·h/mL

Q: What about the “Cmax,u” value [2, 9] of the same compound?
A: 3.48 (42.5) ng/mL

Q: What about the “dose linearity of pharmacokinetics” value ([3]; healthy volunteers) of the same compound?
A: linear pharmacokinetics up to 75 mg

Q: And the “mean steady-state AUC(0-12)” value [3, 11]?
A: 4736 ng·h/mL

Q: And the “mean steady-state Cmax” value [3, 11]?
A: 1307 ng/mL

Q: What about the “most frequently reported AEs, diarrhea and vomiting, each” value ([4]; all 32 subjects (N = 2 each)) of the same compound?
A: 6.3%

Q: What about the “subjects reporting at least 1 AE” value ([4]; all 32 subjects, mild or moderate severity) of the same compound?
A: 15.6%

Q: And the tolerability ([4]; single oral dose 20-50 mg)?
A: well tolerated

Q: What about the “AUC/dose, geometric least-squares mean” value ([5]; healthy subjects, 50 mg) of the same compound?
A: 53.64 ng·h/mL/mg

Q: What about the “Cmax/dose, geometric least-squares mean” value ([5]; healthy subjects, 50 mg) of the same compound?
A: 18.88 ng/mL/mg

Q: And the tmax ([5]; 20 mg, severe hepatic impairment)?
A: 1 h

Q: And the half-life ([5]; 50 mg, t1/2, healthy subjects)?
A: 8.02 h

Q: And the half-life ([5]; 50 mg, t1/2, mild hepatic impairment)?
A: 7.72 h

Q: And the half-life ([5]; 50 mg, t1/2, moderate hepatic impairment, 50 mg dose only)?
A: 9.92 h

Q: And the tmax ([5]; 50 mg, healthy subjects)?
A: 1 h

Q: What about the tmax ([5]; 50 mg, mild hepatic impairment) of the same compound?
A: 1.25 h

Q: What about the tmax ([5]; 50 mg, moderate hepatic impairment, 50 mg dose only) of the same compound?
A: 1 h

Q: And the “AUC/dose lower than in healthy subjects” value ([5]; mild hepatic impairment)?
A: 14%

Q: And the “Cmax/dose lower than in healthy subjects” value ([5]; mild hepatic impairment)?
A: 22%

Q: What about the “AUC/dose, geometric least-squares mean” value ([5]; mild hepatic impairment, 50 mg) of the same compound?
A: 45.93 ng·h/mL/mg

Q: What about the “Cmax/dose, geometric least-squares mean” value ([5]; mild hepatic impairment, 50 mg) of the same compound?
A: 14.82 ng/mL/mg

Q: And the “AUC/dose higher than in healthy subjects” value ([5]; moderate hepatic impairment)?
A: 59%

Q: And the “Cmax/dose higher than in healthy subjects” value ([5]; moderate hepatic impairment)?
A: 25%

Q: What about the “AUC/dose, geometric least-squares mean” value [5, 12] of the same compound?
A: 85.11 ng·h/mL/mg

Q: And the “Cmax/dose, geometric least-squares mean” value [5, 12]?
A: 23.57 ng/mL/mg

Q: What about the “AUC/dose higher than in healthy subjects” value ([5]; severe hepatic impairment) of the same compound?
A: 57%

Q: What about the “AUC/dose, geometric least-squares mean” value [5, 13] of the same compound?
A: 84.29 ng·h/mL/mg

Q: What about the “Cmax/dose, geometric least-squares mean” value [5, 13] of the same compound?
A: 18.53 ng/mL/mg

Q: What about the “AUCu/dose, geometric least-squares mean” value ([5]; healthy subjects, 50 mg) of the same compound?
A: 0.1837 ng·h/mL/mg

Q: What about the “Cmax,u/dose, geometric least-squares mean” value ([5]; healthy subjects, 50 mg) of the same compound?
A: 0.06473 ng/mL/mg

Q: What about the “AUCu/dose, geometric least-squares mean” value ([5]; mild hepatic impairment, 50 mg) of the same compound?
A: 0.1271 ng·h/mL/mg

Q: And the “Cmax,u/dose, geometric least-squares mean” value ([5]; mild hepatic impairment, 50 mg)?
A: 0.04094 ng/mL/mg

Q: And the “AUCu/dose, geometric least-squares mean” value [5, 12]?
A: 0.2585 ng·h/mL/mg

Q: What about the “Cmax,u/dose, geometric least-squares mean” value [5, 12] of the same compound?
A: 0.07165 ng/mL/mg

Q: And the “AUCu/dose, geometric least-squares mean” value [5, 13]?
A: 0.5828 ng·h/mL/mg

Q: What about the “Cmax,u/dose, geometric least-squares mean” value [5, 13] of the same compound?
A: 0.1280 ng/mL/mg

Q: What about the “dose excreted in urine” value ([6]; healthy subjects, 50 mg) of the same compound?
A: 0.44%

Q: What about the “dose excreted in urine” value ([6]; mild hepatic impairment, 50 mg) of the same compound?
A: 0.46%

Q: And the “dose excreted in urine” value ([6]; moderate hepatic impairment)?
A: 0.50%

Q: What about the “dose excreted in urine” value [6, 13] of the same compound?
A: 0.90%

Q: And the “dose excreted in dialysate” value ([7]; ESRD, dosed 1 h before dialysis)?
A: 0.92%

Q: And the “fraction excreted in urine” value ([7]; healthy subjects, 50 mg)?
A: 0.49%

Q: And the clearance ([7]; human, blood dialysate, oral, 50 mg)?
A: 9.63 mL/min

Q: And the “dialysis clearance in ESRD as percentage of CL/F in the healthy subjects group” value ([7]; in vivo)?
A: approximately 3%

Q: And the “difference of unbound fraction compared with healthy subjects” value (plasma proteins; hepatic impairment study, mild or moderate impairment)?
A: ≤ 20%

Q: What about the “increase in the unbound fraction compared with healthy subjects” value (plasma proteins; hepatic impairment study, severe impairment) of the same compound?
A: ~90%

Q: What about the fraction unbound (plasma proteins; human, plasma, oral, 50 mg, fu,av, renal impairment study, healthy subjects, median (min-max)) of the same compound?
A: 0.004

Q: And the fraction unbound ([8]; 20 mg, severe impairment)?
A: 0.0065

Q: And the fraction unbound ([8]; 50 mg, healthy subjects)?
A: 0.0035

Q: And the fraction unbound ([8]; 50 mg, mild impairment)?
A: 0.0028

Q: And the fraction unbound ([8]; 50 mg, moderate impairment, 50 mg dose only)?
A: 0.003

Source: publication PMC5412920 (Journal of Clinical Pharmacology, 2016)
